Values after ≈ are worked out from the molar mass of the structure shown. Active and inactive are the calls of the source. No cut-off for these calls is given here.
Tests used:
[1] = tested on: [Chlorella] fusca; assay: Antimicrobial activity against 'Chlorella' fusca at 50 ug/disk by agar diffusion assay; assay type: functional, organism-based; conditions: Scenedesmus fuscus
How it was run: (§1)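 Agar diffusion assay with discs loaded at 50 µg/disk, run against the bacteria, fungi and the green microalga Chlorella fusca.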

[2] = Antioxidant activity assessed as inhibition of FeSO4-induced lipid peroxidation at 8 uM by TBARS assay; assay type: functional
How it was run: (§2)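 Linolenic acid methyl ester oxidized under FeSO4 catalysis in 50 mM phosphate buffer pH 7.2 at 50 °C. BHT in ethanol added to stop further oxidation. TBARS developed with trichloroacetic and thiobarbituric acid, 60 °C for 30 min. Read A532 minus A600 background. % inhibition calculated versus uninhibited control, with blank and sample-blank corrections.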

[3] = Antioxidant activity assessed as inhibition of FeSO4-induced lipid peroxidation at 16 uM by TBARS assay; assay type: functional; how it was run: as §2
[4] = Antioxidant activity assessed as inhibition of FeSO4-induced lipid peroxidation at 82 uM by TBARS assay; assay type: functional; how it was run: as §2
[5] = tested on: Aspergillus pseudoglaucus; assay: Antimicrobial activity against Eurotium repens at 50 ug/disk by agar diffusion assay; assay type: functional, organism-based; how it was run: as §1
[6] = tested on: Radical scavenging activity; assay: Antioxidant activity assessed as DPPH radical scavenging activity at 115 uM after 30 mins; assay type: functional
How it was run: (§3)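 Samples in EtOH (100 µL) mixed with 25 µL of 1 mM DPPH in EtOH plus 75 µL EtOH, then shaken briefly. Kept 30 min at room temperature in the dark. Absorbance read at 517 nm. % scavenging calculated against control, with blank and sample-blank corrections.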

[7] = tested on: Radical scavenging activity; assay: Antioxidant activity assessed as DPPH radical scavenging activity at 12 uM after 30 mins; assay type: functional; how it was run: as §3
[8] = tested on: Mycotypha microspora; assay: Antimicrobial activity against Mycotypha microspora at 50 ug/disk by agar diffusion assay; assay type: functional, organism-based; how it was run: as §1
[9] = Antioxidant activity assessed as inhibition of FeSO4-induced lipid peroxidation at 164 uM by TBARS assay; assay type: functional; how it was run: as §2
[10] = tested on: Radical scavenging activity; assay: Antioxidant activity assessed as DPPH radical scavenging activity at 23 uM after 30 mins; assay type: functional; how it was run: as §3
[11] = tested on: Radical scavenging activity; assay: Antioxidant activity assessed as DPPH radical scavenging activity at 230 uM after 30 mins; assay type: functional; how it was run: as §3
[12] = tested on: Radical scavenging activity; assay: Antioxidant activity assessed as DPPH radical scavenging activity at 6 uM after 30 mins; assay type: functional; how it was run: as §3
[13] = tested on: Escherichia coli; assay: Antimicrobial activity against Escherichia coli at 50 ug/disk by agar diffusion assay; assay type: functional, organism-based; how it was run: as §1
[14] = tested on: Priestia megaterium; assay: Antimicrobial activity against Bacillus megaterium at 50 ug/disk by agar diffusion assay; assay type: functional, organism-based; how it was run: as §1
[15] = tested on: Radical scavenging activity; assay: Antioxidant activity assessed as DPPH radical scavenging activity at 58 uM after 30 mins; assay type: functional; how it was run: as §3
[16] = Antioxidant activity assessed as inhibition of FeSO4-induced lipid peroxidation at 33 uM by TBARS assay; assay type: functional; how it was run: as §2
[17] = tested on: Microbotryum violaceum; assay: Antimicrobial activity against Microbotryum violaceum at 50 ug/disk by agar diffusion assay; assay type: functional, organism-based; how it was run: as §1
[18] = ABTS radical scavenging activity assessed as trolox equivalents by TEAC assay; assay type: physicochemical
How it was run: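 ABTS radical cation made by passing ABTS in PBS through manganese dioxide, then filtered (0.2 µm). Diluted in 5 mM PBS pH 7.4 to A734 0.700 and preincubated 2 h at room temperature. 1 mL radical mixed with 200 µL ethanolic sample, vortexed 30 s, centrifuged. A734 of lower phase read exactly 2 min after mixing. PBS and ethanol blanks included. Trolox standards used; value is mM Trolox equivalent to 1.0 mM compound.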

[19] = Superoxide radical scavenging activity assessed as trolox equivalents by photochemiluminescence assay
How it was run: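 Photochemiluminescence with luminol acting as photosensitizer and detection reagent, generating superoxide. Mix of 2.29 mL reagent 1 (solvent/diluent), 200 µL buffer reagent, 25 µL photosensitizer and 10 µL sample in ethanol or Trolox standard in water. Antioxidant capacity taken from the integral under the curve and expressed as Trolox equivalents.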

[20] = tested on: MCF7; assay: Cytotoxicity against human MCF7 cells; assay type: functional
How it was run: (§4)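 Cytotoxicity tested on HM02 gastric adenocarcinoma, HepG2 hepatocellular carcinoma and MCF7 breast adenocarcinoma lines following NCI standards.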

[21] = tested on: HepG2; assay: Cytotoxicity against human HepG2 cells; assay type: functional; how it was run: as §4
[22] = Cytotoxicity against human HM02 cells; assay type: functional; how it was run: as §4

| SMILES | Activity [1] | inhibition [2] [%] | inhibition [3] [%] | inhibition [4] [%] | Activity [5] | Activity [6] [%] | Activity [7] [%] | Activity [8] | inhibition [9] [%] | Activity [10] [%] | Activity [11] [%] | Activity [12] [%] | Activity [13] | Activity [14] | Activity [15] [%] | inhibition [16] [%] | Activity [17] | Activity [18] [mmol/L] | Activity [19] [mmol/L] | also measured |
| --- | --- | --- | --- | --- | --- | --- | --- | --- | --- | --- | --- | --- | --- | --- | --- | --- | --- | --- | --- | --- |
| CC(C)=CC(O)C/C(C)=C/CC/C(C)=C\C(=O)C/C(C)=C/Cc1cc(O)cc(C)c1O (centres undefined) | inactive | 4.9 | 10.4 | 60.4 | inactive | 95.5 | 9.7 | inactive | 70.3 | 17.1 | 95.5 | 5.8 | inactive | inactive | 55.2 | 19.2 | inactive | – | – | – |
| CC(C)=CCC/C(C)=C/C(=O)C/C(C)=C/Cc1cc(O)cc(C)c1O | inactive | 9.2 | 19.8 | 43.1 | inactive | 59.1 | 3.7 | inactive | 66.8 | 11.2 | 94.1 | 2.6 | inactive | inactive | 29.8 | 22.2 | inactive | – | – | – |
| CC1=CC(=O)C=C(C/C=C(\C)CC(=O)/C=C(/C)CC/C=C(\C)Cc2cc(C)co2)C1=O | inactive | 11.1 | 16.1 | 38.7 | inactive | 22.8 | 1.8 | inactive | 54.4 | 5.5 | 38.6 | 1.1 | inactive | inactive | 12.2 | 24.4 | inactive | 0.3 | 1.41 | – |
| CC(C)=CC(O)C/C(C)=C/CC/C(C)=C/C(=O)C/C(C)=C/Cc1cc(O)cc(C)c1O (centres undefined) | inactive | 7.8 | 11.7 | 55.4 | inactive | 93.2 | 7.4 | inactive | 68.9 | 18.1 | 96.1 | 4.6 | inactive | inactive | 49.2 | 17.6 | inactive | – | – | – |
| CC(C)=CCC/C(C)=C\C(=O)C/C(C)=C/Cc1cc(O)cc(C)c1O | – | 13.2 | 19.9 | 52.9 | – | 92.1 | 5.9 | – | 66.5 | 17.7 | 92.5 | 2.6 | – | – | 50.2 | 28.8 | – | – | – | – |
| Cc1c(C)c2c(c(C)c1O)CC[C@@](C)(CCC[C@H](C)CCC[C@H](C)CCCC(C)C)O2 [ALPHA-TOCOPHEROL] | – | 13.1 | 32.1 | 71.2 | – | 94.9 | 16.3 | – | 72.7 | 33.9 | 95.2 | 8.2 | – | – | 88.1 | 67.6 | – | 0.63 | 1.26 | – |
| CC(C)=CC(=O)C/C(C)=C/CC/C(C)=C/C(=O)C/C(C)=C/Cc1cc(O)cc(C)c1O | inactive | 13.6 | 20.3 | 70.1 | inactive | 95.7 | 14.3 | inactive | 72.2 | 29.1 | 95.5 | 7.6 | inactive | inactive | 80.8 | 39.9 | inactive | 0.37 | 1.39 | – |
| C/C(=C\C(=O)C/C(C)=C/Cc1cc(O)cc(C)c1O)CC/C=C(\C)Cc1cc(C)co1 | inactive | 15.1 | 25.8 | 69.3 | inactive | 95.2 | 12.5 | inactive | 74.9 | 24.9 | 95.4 | 8 | inactive | inactive | 65.4 | 41.2 | inactive | 0.08 | 1.06 | GI50 [20]: 1.3 µg/mL (≈ 3.08 µM); LC50 [20]: 3.7 µg/mL (≈ 8.76 µM); TGI [20]: 2.1 µg/mL (≈ 4.97 µM); GI50 [21]: 1.8 µg/mL (≈ 4.26 µM); LC50 [21]: > 10 µg/mL; TGI [21]: 4 µg/mL (≈ 9.47 µM); GI50 [22]: 0.3 µg/mL (≈ 0.71 µM); LC50 [22]: 3.4 µg/mL (≈ 8.05 µM); TGI [22]: 0.6 µg/mL (≈ 1.42 µM) |
| CC(C)=CCC/C(C)=C/CC/C(C)=C\C(=O)C/C(C)=C/Cc1cc(O)cc(C)c1O | inactive | 10.7 | 12.1 | 66.8 | inactive | 95.4 | 11.8 | inactive | 71.8 | 25.5 | 95.4 | 6.9 | inactive | inactive | 67.2 | 28.6 | inactive | 0.14 | 1.35 | – |
| CC1=CC(=O)C=C(C/C=C(\C)CC(=O)/C=C(\C)CC/C=C(\C)Cc2cc(C)co2)C1=O | – | 7.6 | 14.2 | 31.4 | – | 16 | 2.2 | – | 43.3 | 2.9 | 29 | 1 | – | – | 8.1 | 20.2 | – | – | – | – |
| Cc1cc(C(C)(C)C)c(O)c(C(C)(C)C)c1 | – | 23.1 | 35.4 | 63.3 | – | 22 | 2.9 | – | 69.3 | 5.6 | 35.6 | 1.2 | – | – | 11.8 | 49.1 | – | – | – | – |
| CC(C)=CCC/C(C)=C/CC/C(C)=C/C(=O)C/C(C)=C/Cc1cc(O)cc(C)c1O | inactive | 13.3 | 17 | 61.7 | inactive | 95 | 8.6 | inactive | 70.8 | 24.4 | 94.4 | 6 | inactive | inactive | 67.4 | 24.3 | inactive | – | – | – |
